Screening results deposited in PubChem by several laboratories.
The sample as a whole holds a higher share of hits than the screen did.
Fibroblast inh = blocks proliferation of human lung fibroblasts; LL 47 human lung fibroblast viability, ATP luminescence; stronger effect = lower value; viability, % at 10 µM; 85,000 tested, 1.1% active;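 active means viability at or below 50% in the single dose screen; inactive means viability above 50%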;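 further: compound exposure lasted 72 h before the ATP readout; 100% = median luminescence of untreated cell-only wells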
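Benchmarks: Cell-only wells, no compound | Test system: LL 47 human lung fibroblasts, passage 12 or lower | Input: 1,150 cells/well | Measured by: CellTiter-Glo luminescence measuring cellular ATP | Medium: IMEM, 15% FBS supplement | Schedule: Overnight attachment after seeding, then 72 h compound exposure at 37 °C | Doses: Compound addition at 0.1% DMSO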
bCat KO growth = beta-catenin-lacking colon tumor cell growth suppression; HCT116 beta-catenin knockout viability, CellTiter-Glo, 60 h; stronger effect = lower value; AID 818; viability, % at 10 µM; 140,000 tested, 1.5% active;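 active means viability at or under a set limit, the compound median less 4 SD, cut at about 6% in these data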;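 further: 0% = Hyamine 1622 control at 20 µM and 100% = untreated cell control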
PTEN del growth = PTEN-deleted cell growth suppression. HCT116 PTEN-null viability, CellTiter-Glo, 60 h; stronger effect = lower value. viability, % at 10 µM. 140,000 tested, 1.2% active. AID 827;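 active means viability at or below a set limit, 4 SD under the median of all tested compounds, cut at about 3.7% in these data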;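 further: PTEN knockout HCT116 line with beta catenin targeted HCT116 as companion control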
Pyk2 oligo antag = Pyk2 (human) oligomerization antagonism; Q14289; Q293 cells, Pyk2 FERM NanoBiT luminescence; stronger effect = lower value; z-score (the deposit names both 25 µM and 10 µM); 99,000 tested, 0.83% active;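 active means Z-score of -3 or lower, scaled per plate to the spread of control and sample wells; inactive means z-score above -3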;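 further: negative z-score means lost luminescence so less FERM oligomerization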
H69AR inhibit = blocks growth of human H69AR lung tumor cells; H69AR lung tumor viability, ATP luminescence, 72 h; stronger effect = lower value; viability, % at 10 µM; 85,000 tested, 6% active; AID 598;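 active means viability at or below 40%; inactive means viability above 40%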;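 further: multidrug resistant small cell line overexpressing MRP-1 efflux transporter; 100% = mean luminescence of untreated control wells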
HUVEC prolif 384 = inhibitors of human endothelial cell proliferation | HUVEC proliferation, CellTiter-Glo luminescence, 72 h; stronger effect = lower value | viability, % at 10 µM (by protocol) | 86,000 tested, 1.1% active | AID 648;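 active means viability at or below 30%; inactive means viability above 30%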;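 further: 100% = median luminescence of DMSO-only cell control wells on each plate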
* marks the source's active call; other numbers are inactive results.

CCOc1cc(CNCCc2ccc(S(N)(=O)=O)cc2)ccc1OCc1ccccc1 was read as bCat KO growth 15, PTEN del growth 23 and Pyk2 oligo antag -0.15.
Screening Cc1oc2c(C)c(O)ccc2c(=O)c1-c1ccc2ccccc2n1 returned bCat KO growth 98, PTEN del growth 99 and Pyk2 oligo antag 0.79.
Screening CCc1nnc(NC(=O)[C@@H](NC(=O)c2cccc(S(=O)(=O)N(CC)CC)c2)C(C)C)s1 returned bCat KO growth 96, PTEN del growth 92 and Pyk2 oligo antag -0.88.
For COc1ccc(Cn2c(SCc3ccccc3C)nc3cc(OC)c(OC)cc3c2=N)cc1 the results were bCat KO growth 1.6*, PTEN del growth 1.1* and Pyk2 oligo antag -0.71.
CC(=O)Oc1ccc(C(=O)[C@H]2[C@H]3C(=O)N(c4cccc5ccccc45)C(=O)[C@H]3[C@@H]3C=CC=NN32)cc1 was read as bCat KO growth 89, PTEN del growth 83 and Pyk2 oligo antag 0.79.
`Cc1cc(C(=O)c2ccccc2)c(NC(=O)CN2CCOCC2)s1` gave bCat KO growth 95 and PTEN del growth 97.
For Cn1ccnc1C(=O)c1cc(=O)c2ccccc2o1 the results were Fibroblast inh 99, bCat KO growth 90, PTEN del growth 96, Pyk2 oligo antag 0.49, H69AR inhibit 94 and HUVEC prolif 384 97.
Cc1ccc(-c2nn(CC(=O)NCc3ccco3)c(=O)c3ccccc23)cc1 was read as Fibroblast inh 63, bCat KO growth 5.2*, PTEN del growth 7, Pyk2 oligo antag -0.03, H69AR inhibit 22* and HUVEC prolif 384 81.
`C=CCc1ccc(OCC(O)CN2CCN(Cc3ccc(Cl)cc3)CC2)c(OC)c1` (stereo not drawn) gave bCat KO growth 42 and PTEN del growth 49.
Screening Cc1nc(Sc2nnnn2C)c2c3c(sc2n1)CCC3 returned Fibroblast inh 33*, bCat KO growth 24, PTEN del growth 20, Pyk2 oligo antag 0.07, H69AR inhibit 23* and HUVEC prolif 384 45.
`O=C1c2ccccc2OC2(C=Cc3ccccc3O2)N1Cc1ccccc1` (stereo not drawn) gave Fibroblast inh 93, bCat KO growth 17, PTEN del growth 22, Pyk2 oligo antag -2.4, H69AR inhibit 12* and HUVEC prolif 384 62.
Clc1cccc(-c2cc3nc4c(c(N5CCNCC5)n3n2)CCCC4)c1 was read as Fibroblast inh 1.9*, bCat KO growth 1.5*, PTEN del growth 1.0*, H69AR inhibit 1.9* and HUVEC prolif 384 1.1*.
O=C(C1CC1)N1CCc2cc(Br)cc(S(=O)(=O)N3CCCCCC3)c21 was read as Fibroblast inh 83, bCat KO growth 75, PTEN del growth 77, Pyk2 oligo antag -1, H69AR inhibit 37* and HUVEC prolif 384 98.
For CCOC(=O)C1=C(C)Nc2nnnn2C1c1ccc(OC)c(Br)c1 (stereo not drawn) the results were Fibroblast inh 95, bCat KO growth 96, PTEN del growth 100, H69AR inhibit 75 and HUVEC prolif 384 105.
`CC(=O)c1ccc(NC(=O)c2ccc(S(=O)(=O)N3CCCC3)cc2)cc1` gave Fibroblast inh 103, bCat KO growth 96, PTEN del growth 102, Pyk2 oligo antag 0.04, H69AR inhibit 80 and HUVEC prolif 384 99.
`Cc1ccc(-n2c(C)c3c(C)nnc(C)c3c2C)cc1C` gave Fibroblast inh 93, bCat KO growth 4.0*, PTEN del growth 8, Pyk2 oligo antag 0.06, H69AR inhibit 32* and HUVEC prolif 384 102.
COc1ccc(C)cc1NC(=O)c1cc2c(C)nc3ccccc3c2o1 was read as Fibroblast inh 100, H69AR inhibit 92 and HUVEC prolif 384 74.
NS(=O)(=O)c1ccc(Nc2nc(-c3ccc4ccccc4c3)cs2)cc1 was read as Fibroblast inh 79, bCat KO growth 99, PTEN del growth 91, Pyk2 oligo antag -1.8, H69AR inhibit 32* and HUVEC prolif 384 86.
For Cc1nc2ccccc2c(=O)n1/N=C/c1cn(-c2ccccc2)nc1-c1cccs1 the results were Fibroblast inh 100, bCat KO growth 75, PTEN del growth 75, Pyk2 oligo antag -1.1, H69AR inhibit 35* and HUVEC prolif 384 69.
Screening Cc1[nH]c2ccc(-c3nnc(SCC(=O)c4ccccc4F)o3)cc2c1C returned Fibroblast inh 96, bCat KO growth 95, PTEN del growth 87, Pyk2 oligo antag -1.5, H69AR inhibit 79 and HUVEC prolif 384 88.
CCn1nc(C(=O)NC2=NCCS2)c2ccccc2c1=O was read as Fibroblast inh 93, bCat KO growth 99, PTEN del growth 105, Pyk2 oligo antag -0.17, H69AR inhibit 98 and HUVEC prolif 384 2.7*.
`CCN(CC)S(=O)(=O)c1ccc(N2CCOCC2)c(NC(=O)c2cnccn2)c1` gave bCat KO growth 93 and PTEN del growth 102.
Screening CCn1c(C)nc2cc(-c3nc4n(n3)Cc3ccccc3-4)ccc21 returned Fibroblast inh 24*, bCat KO growth 17, PTEN del growth 16, Pyk2 oligo antag 0.04, H69AR inhibit 16* and HUVEC prolif 384 26*.
CC(=O)N1CCCc2cc(S(=O)(=O)N(CC(C)C)CC(C)C)ccc21 was read as Fibroblast inh 96, bCat KO growth 92, PTEN del growth 83, Pyk2 oligo antag -0.94, H69AR inhibit 83 and HUVEC prolif 384 95.
For COC(=O)C1=C(C)N=C2SC(C)C(=O)N2C1c1cccc(F)c1 (stereo not drawn) the results were Fibroblast inh 94, bCat KO growth 106, PTEN del growth 89, Pyk2 oligo antag -3.6*, H69AR inhibit 107 and HUVEC prolif 384 96.
CN(C)CCCOc1ccc(C(C)(C)c2ccccc2)cc1 was read as Fibroblast inh 79, bCat KO growth 34, PTEN del growth 31, Pyk2 oligo antag -0.4, H69AR inhibit 28* and HUVEC prolif 384 34.
O=C(Cn1c(=O)n(CCCC(=O)NC2CCCC2)c(=O)c2ccccc21)NCCC1=CCCCC1 was read as Fibroblast inh 49*, bCat KO growth 5.3*, PTEN del growth 2.8*, Pyk2 oligo antag 0.18, H69AR inhibit 29* and HUVEC prolif 384 85.
For O=C(Nc1ccc(Cl)cc1)OCCn1nnnc1C(c1ccccc1Cl)N1CCOCC1 (stereo not drawn) the results were Fibroblast inh 85, bCat KO growth 77, PTEN del growth 69, Pyk2 oligo antag -2.6, H69AR inhibit 58 and HUVEC prolif 384 80.
COc1ccc(NC(=O)CSc2ccccc2)c(OC)c1 was read as Fibroblast inh 104, bCat KO growth 99, PTEN del growth 99, Pyk2 oligo antag -0.08, H69AR inhibit 94 and HUVEC prolif 384 104.
